This passage reports inhibition and IC50 results from ChEMBL document CHEMBL1133306, “Discovery of a new class of p38 kinase inhibitors” (Bioorg Med Chem Lett, 2000).

Experiment [1] concerns the target T1, Mitogen-activated protein kinase 14 (Homo sapiens, UniProt Q16539). As to the kind of experiment: Inhibitory activity against Mitogen-activated protein kinase p38 alpha 2 (expressed Escherichia coli) at concentration of 500 nM. An outline of the steps:
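Activated p38 α2 (0.05 µg/well) phosphorylating myelin basic protein (10 µg/well) in 25 mM HEPES pH 7.4, 20 mM MgCl₂, 150 mM NaCl. Compounds were added from 10% DMSO in water. Reactions were started with 10 µM ATP plus 0.2 µCi [γ-33P]ATP per well, run 35 min at 32 °C, and stopped with HCl. Filter-bound ³³P was counted by scintillation.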

A further experiment relates to SW1353. As to the kind of experiment: Compound was evaluated for its ability to inhibit IL-6 production in SW1353 cells treated with cytokines IL-1 and TNF. In kind it is functional, cell-based. The settings on record: Homo sapiens.
In experiment [2] the target is T1, Mitogen-activated protein kinase 14. As to the kind of experiment: Inhibitory activity against Mitogen-activated protein kinase p38 alpha 2 expressed in Escherichia coli.

T1 sequence (Q16539 whole entry): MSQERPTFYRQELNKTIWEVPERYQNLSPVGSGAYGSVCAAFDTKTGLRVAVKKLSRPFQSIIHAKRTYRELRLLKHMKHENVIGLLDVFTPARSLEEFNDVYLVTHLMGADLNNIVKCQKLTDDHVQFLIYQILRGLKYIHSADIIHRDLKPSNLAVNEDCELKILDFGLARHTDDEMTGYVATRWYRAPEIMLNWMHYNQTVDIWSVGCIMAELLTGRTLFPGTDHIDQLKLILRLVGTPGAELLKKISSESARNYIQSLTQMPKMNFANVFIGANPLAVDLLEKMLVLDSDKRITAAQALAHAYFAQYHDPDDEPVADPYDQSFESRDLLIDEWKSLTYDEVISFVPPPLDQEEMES

Turning to `CCC(C)(C)c1noc(NC(=O)Nc2cccc(Cl)c2Cl)c1C`, the inhibition in experiment [1] was 18%.

For the molecule `CC(C)(C)c1cc(NC(=O)Nc2cccc(Cl)c2Cl)no1`, the IC50 is 1200 nM in the experiment with SW1353 and 58 nM in experiment [2]. Further, the inhibition in experiment [1] is 88%.

For the molecule `CC(C)(C)c1cc(NC(=O)Nc2ccc(Cl)cc2C(F)(F)F)no1`, the inhibition in experiment [1] stood at 9%.

`CC(C)(C)c1cc(NC(=O)Nc2ccccc2C(F)(F)F)no1` yielded an inhibition in experiment [1] of 36%.

With `CC(C)(C)c1cc(NC(=O)Nc2ccc(C(F)(F)F)cc2)no1`, the inhibition in experiment [1] is 39%.

On to `CC(=O)Nc1ccc(NC(=O)Nc2cc(C(C)(C)C)no2)cc1`, for which, in experiment [1], the inhibition was determined as 20%.

Molecule `CC(C)(C)c1cc(NC(=O)Nc2cc(Br)cc(Br)c2)no1` showed an IC50 in experiment [2] of 710 nM.

Turning to `Cc1cccc(NC(=O)Nc2cc(C(C)(C)C)on2)c1C`, the inhibition in experiment [1] stood at 54%.

Molecule `Cc1c(C(C)(C)C)noc1NC(=O)Nc1cccc(Cl)c1Cl` showed an inhibition in experiment [1] of 18%.

In experiment [2], `Cc1c(C(C)C)noc1NC(=O)Nc1cccc(Cl)c1Cl` showed an IC50 of 920 nM. The inhibition in experiment [1] came out at 34%.

Regarding `CC(C)(C)c1cc(NC(=O)Nc2ccc(F)cc2)no1`, the half-inhibitory concentration (IC50) in experiment [2] was determined as 190 nM. Also, the inhibition in experiment [1] came to 74%.

In the case of `CC(C)(C)c1ccc(NC(=O)Nc2cccc(Cl)c2Cl)s1`, in experiment [2], it took 120 nM to reach half-maximal inhibition (IC50). In addition, the inhibition in experiment [1] was determined as 82%.

`CC(C)(C)c1cc(NC(=O)Nc2ccccc2)no1` gave an inhibition in experiment [1] of 33%.

In experiment [2], `CC(C)(C)c1cc(NC(=O)Nc2cccc(Cl)c2Cl)on1` yielded a 50% inhibitory concentration (IC50) of 36 nM. Further, in experiment [1], the inhibition is 93%.

On to `Cc1cc(F)ccc1-c1cc(N(C(N)=O)c2c(Cl)cccc2Cl)ccc1CO`, for which half-maximal inhibition in experiment [2] (IC50) required 2 nM.

`CC(=O)Nc1cccc(NC(=O)Nc2cc(C(C)(C)C)no2)c1` yielded an inhibition in experiment [1] of 11%.

`CC(C)c1cc(NC(=O)Nc2cccc(Cl)c2Cl)on1`: it took 290 nM to reach half-maximal inhibition in experiment [2] (IC50). This molecule had an inhibition in experiment [1] of 62%.

The molecule `CC(=O)Nc1cccc(NC(=O)Nc2cc(C(C)(C)C)on2)c1` came in with an inhibition in experiment [1] of 18%.

Molecule `CC(C)(C)c1cc(NC(=O)Nc2cccc(Cl)c2Cl)cs1` came in with a half-inhibitory concentration (IC50) in experiment [2] of 160 nM. Moreover, the inhibition in experiment [1] was 76%.

As to `CC(C)(C)c1cc(NC(=O)Nc2ccc(Cl)c(Cl)c2)on1`, in experiment [2], the IC50 came out at 220 nM. For the same molecule, in experiment [1], the inhibition is 62%.

As to `CC(C)(C)c1nnc(NC(=O)Nc2cccc(Cl)c2Cl)s1`, the inhibition in experiment [1] came out at 1%.

`CC(C)(C)c1cc(NC(=O)Nc2ccc(F)cc2)on1` registered an inhibition in experiment [1] of 41%.

Regarding `O=C(Nc1cc(C23CC4CC(CC(C4)C2)C3)no1)Nc1cccc(Cl)c1Cl`, the inhibition in experiment [1] amounted to 9%.

As for `CC(C)(C)c1cc(NC(=O)Nc2ccc(C(F)(F)F)cc2)on1`, half-maximal inhibition in experiment [2] (IC50) required 200 nM. Besides, the inhibition in experiment [1] worked out at 77%.

On to `CC(=O)Nc1ccc(NC(=O)Nc2cc(C(C)(C)C)on2)cc1`, for which the inhibition in experiment [1] was determined as 14%.

Turning to `CC(C)(C)c1cc(NC(=O)Nc2ccc(Cl)cc2)on1`, it took 260 nM to reach half-maximal inhibition in experiment [2] (IC50). The same molecule registered an inhibition in experiment [1] of 68%.

In turn, `Cc1cc(NC(=O)Nc2cccc(Cl)c2Cl)on1` yielded an inhibition in experiment [1] of 4%.

Regarding `O=C(Nc1cc(C2CCC2)no1)Nc1cccc(Cl)c1Cl`, the IC50 in experiment [2] stood at 370 nM. The inhibition in experiment [1] is 57%.

In turn, `CCCCc1cc(NC(=O)Nc2cccc(Cl)c2Cl)on1` returned an IC50 in experiment [2] of 1100 nM. In experiment [1], this molecule registered an inhibition of 33%.

In turn, `CC(C)(C)Cc1cc(NC(=O)Nc2cccc(Cl)c2Cl)on1` showed an IC50 in experiment [2] of 120 nM. In addition, the inhibition in experiment [1] is 81%.

As to `CCC(C)(C)c1cc(NC(=O)Nc2cccc(Cl)c2Cl)on1`, 120 nM corresponded to half-maximal inhibition in experiment [2] (IC50). The same molecule gave an inhibition in experiment [1] of 83%.

As for `Cc1cccc(NC(=O)Nc2cc(C(C)(C)C)no2)c1C`, the inhibition in experiment [1] was determined as 49%.
